Experimental data published in ChEMBL document CHEMBL4715736, “Identification of anticancer agents based on the thieno[2,3-b]pyridine and 1H-pyrazole molecular scaffolds” (2016).

How the values were obtained:
Type in all cases: functional
CCRF-CEM [1] = assay: Growth inhibition of human CCRF-CEM cells assessed as cell growth at 0.01 uM incubated for 48 hrs by sulforhodamine B assay relative to control; conditions: read-out: Activity
How it was run: (§1)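 NCI Developmental Therapeutics Program NCI60 panel. Compounds that were active in the 10 µM one-dose screen went on to dose–response testing. Growth at each concentration is expressed relative to untreated control (100%). GI50 (concentration giving 50% of maximal inhibition of proliferation) and TGI (concentration giving total growth inhibition) were derived from the curves.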

A549 [2] = assay: Growth inhibition of human A549/ATCC cells assessed as cell growth at 0.01 uM incubated for 48 hrs by sulforhodamine B assay relative to control; conditions: read-out: Activity; how it was run: as §1
HT-29 = assay: Growth inhibition of human HT-29 cells assessed as cell growth at 0.01 uM incubated for 48 hrs by sulforhodamine B assay relative to control; conditions: read-out: Activity
SF-268 [3] = assay: Growth inhibition of human SF-268 cells assessed as cell growth at 0.01 uM incubated for 48 hrs by sulforhodamine B assay relative to control; conditions: read-out: Activity
SK-MEL-28 = assay: Growth inhibition of human SK-MEL-28 cells assessed as cell growth at 0.01 uM incubated for 48 hrs by sulforhodamine B assay relative to control; conditions: read-out: Activity
MDA-MB-231 [4] = assay: Growth inhibition of human MDA-MB-231 cells assessed as cell growth at 0.01 uM incubated for 48 hrs by sulforhodamine B assay relative to control; conditions: read-out: Activity
T47D [5] = assay: Growth inhibition of human T47D cells assessed as cell growth at 0.01 uM incubated for 48 hrs by sulforhodamine B assay relative to control; conditions: read-out: Activity
CCRF-CEM [6] = assay: Growth inhibition of human CCRF-CEM cells assessed as cell growth at 0.1 uM incubated for 48 hrs by sulforhodamine B assay relative to control; conditions: read-out: Activity; how it was run: as §1
HCT-116 = assay: Growth inhibition of human HCT-116 cells assessed as cell growth at 0.1 uM incubated for 48 hrs by sulforhodamine B assay relative to control; conditions: read-out: Activity
HCT-15 = assay: Growth inhibition of human HCT-15 cells assessed as cell growth at 0.1 uM incubated for 48 hrs by sulforhodamine B assay relative to control; conditions: read-out: Activity
SNB-75 = assay: Growth inhibition of human SNB-75 cells assessed as cell growth at 0.1 uM incubated for 48 hrs by sulforhodamine B assay relative to control; conditions: read-out: Activity
Malme-3M [7] = assay: Growth inhibition of human Malme-3M cells assessed as cell growth at 0.1 uM incubated for 48 hrs by sulforhodamine B assay relative to control; conditions: read-out: Activity
UACC-257 = assay: Growth inhibition of human UACC-257 cells assessed as cell growth at 0.1 uM incubated for 48 hrs by sulforhodamine B assay relative to control; conditions: read-out: Activity
OVCAR-8 = assay: Growth inhibition of human OVCAR-8 cells assessed as cell growth at 0.1 uM incubated for 48 hrs by sulforhodamine B assay relative to control; conditions: read-out: Activity
A498 = assay: Growth inhibition of human A498 cells assessed as cell growth at 0.1 uM incubated for 48 hrs by sulforhodamine B assay relative to control; conditions: read-out: Activity; how it was run: as §1
RXF 393 [8] = assay: Growth inhibition of human RXF 393 cells assessed as cell growth at 0.1 uM incubated for 48 hrs by sulforhodamine B assay relative to control; conditions: read-out: Activity
TK-10 = assay: Growth inhibition of human TK-10 cells assessed as cell growth at 0.1 uM incubated for 48 hrs by sulforhodamine B assay relative to control; conditions: read-out: Activity
SF-539 = assay: Growth inhibition of human SF-539 cells assessed as cell growth at 1 uM incubated for 48 hrs by sulforhodamine B assay relative to control; conditions: read-out: Activity
U-251 = assay: Growth inhibition of human U-251 cells assessed as cell growth at 1 uM incubated for 48 hrs by sulforhodamine B assay relative to control; conditions: read-out: Activity
Malme-3M [9] = assay: Growth inhibition of human Malme-3M cells assessed as cell growth at 1 uM incubated for 48 hrs by sulforhodamine B assay relative to control; conditions: read-out: Activity
NCI/ADR-RES = assay: Growth inhibition of human NCI/ADR-RES cells assessed as cell growth at 1 uM incubated for 48 hrs by sulforhodamine B assay relative to control; conditions: read-out: Activity
MDA-MB-231 [10] = assay: Growth inhibition of human MDA-MB-231 cells assessed as cell growth at 1 uM incubated for 48 hrs by sulforhodamine B assay relative to control; conditions: read-out: Activity
MDA-MB-468 = assay: Growth inhibition of human MDA-MB-468 cells assessed as cell growth at 1 uM incubated for 48 hrs by sulforhodamine B assay relative to control; conditions: read-out: Activity
HOP-62 = assay: Growth inhibition of human HOP-62 cells assessed as cell growth at 100 uM incubated for 48 hrs by sulforhodamine B assay relative to control; conditions: read-out: Activity
OVCAR-4 = assay: Growth inhibition of human OVCAR-4 cells assessed as cell growth at 100 uM incubated for 48 hrs by sulforhodamine B assay relative to control; conditions: read-out: Activity
786-0 = assay: Growth inhibition of human 786-0 cells assessed as cell growth at 100 uM incubated for 48 hrs by sulforhodamine B assay relative to control; conditions: read-out: Activity
CAKI-1 [11] = assay: Growth inhibition of human CAKI-1 cells assessed as cell growth at 100 uM incubated for 48 hrs by sulforhodamine B assay relative to control; conditions: read-out: Activity; how it was run: as §1
RXF 393 [12] = assay: Growth inhibition of human RXF 393 cells assessed as cell growth at 100 uM incubated for 48 hrs by sulforhodamine B assay relative to control; conditions: read-out: Activity
A549 [13] = assay: Growth inhibition of human A549/ATCC cells incubated for 48 hrs by sulforhodamine B assay; conditions: for CC50: read-out: LC50 (the source's name); how it was run: as §1
HCC 2998 = assay: Growth inhibition of human HCC 2998 cells incubated for 48 hrs by sulforhodamine B assay; conditions: for CC50: read-out: LC50 (the source's name)
SF-268 [14] = assay: Growth inhibition of human SF-268 cells incubated for 48 hrs by sulforhodamine B assay
How it was run: (§2)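 NCI DTP 60-line human tumour panel. Dose-response curves were run only for ligands active in the initial 10 µM screen. GI50 (concentration giving 50% of maximal inhibition of proliferation) and TGI (concentration giving total growth inhibition) were derived from these curves.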

Malme-3M [15] = assay: Growth inhibition of human Malme-3M cells incubated for 48 hrs by sulforhodamine B assay
How it was run: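 NCI60 panel at the NCI Developmental Therapeutics Program. Only compounds active in the 10 µM screen went to dose-response testing. GI50, the concentration giving 50% of maximal inhibition of proliferation, and TGI, the concentration giving total growth inhibition, were derived from the dose-response curves.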

CAKI-1 [16] = assay: Growth inhibition of human CAKI-1 cells incubated for 48 hrs by sulforhodamine B assay; conditions: for CC50: read-out: LC50 (the source's name); how it was run: as §1
RXF 393 [17] = assay: Growth inhibition of human RXF 393 cells incubated for 48 hrs by sulforhodamine B assay; conditions: for CC50: read-out: LC50 (the source's name); how it was run: as §2
T47D [18] = assay: Growth inhibition of human T47D cells incubated for 48 hrs by sulforhodamine B assay; conditions: for CC50: read-out: LC50 (the source's name); how it was run: as §2

COc1cccc(NC(=O)c2sc3nc4c(cc3c2N)CN(Cc2ccccc2)CC4)c1
growth at 0.01 µM (CCRF-CEM [1]): 99% | growth at 0.01 µM (A549 [2]): 96% | growth at 0.01 µM (HT-29): 104% | growth at 0.01 µM (SF-268 [3]): 99% | growth at 0.01 µM (SK-MEL-28): 97% | growth at 0.01 µM (MDA-MB-231 [4]): 107% | growth at 0.01 µM (T47D [5]): 90% | growth at 0.1 µM (CCRF-CEM [6]): 98% | growth at 0.1 µM (HCT-116): 96% | growth at 0.1 µM (HCT-15): 95% | growth at 0.1 µM (SNB-75): 92% | growth at 0.1 µM (Malme-3M [7]): 89% | growth at 0.1 µM (UACC-257): 91% | growth at 0.1 µM (OVCAR-8): 100% | growth at 0.1 µM (A498): 84% | growth at 0.1 µM (RXF 393 [8]): 95% | growth at 0.1 µM (TK-10): 104% | growth at 1 µM (SF-539): 79% | growth at 1 µM (U-251): 72% | growth at 1 µM (Malme-3M [9]): 57% | growth at 1 µM (NCI/ADR-RES): 63% | growth at 1 µM (MDA-MB-231 [10]): 78% | growth at 1 µM (MDA-MB-468): 64% | growth at 100 µM (HOP-62): -71% | growth at 100 µM (OVCAR-4): -32% | growth at 100 µM (786-0): -47% | growth at 100 µM (CAKI-1 [11]): 11% | growth at 100 µM (RXF 393 [12]): -49% | GI50 (A549 [13]): 3.79 µM | TGI (A549 [13]): 53.8 µM | CC50 (A549 [13]): > 100 µM | GI50 (HCC 2998): 9.13 µM | TGI (HCC 2998): > 100 µM | CC50 (HCC 2998): > 100 µM | GI50 (SF-268 [14]): 3.66 µM | LC50 (concentration killing 50% of cells) (SF-268 [14]): > 100 µM | TGI (SF-268 [14]): 207 µM | GI50 (Malme-3M [15]): 1.43 µM | LC50 (Malme-3M [15]): > 100 µM | TGI (Malme-3M [15]): 16.6 µM | GI50 (CAKI-1 [16]): 11.7 µM | TGI (CAKI-1 [16]): > 100 µM | CC50 (CAKI-1 [16]): > 100 µM | GI50 (RXF 393 [17]): 2.71 µM | TGI (RXF 393 [17]): 12.9 µM | CC50 (RXF 393 [17]): > 100 µM | GI50 (T47D [18]): 4.62 µM | TGI (T47D [18]): 47.3 µM | CC50 (T47D [18]): > 100 µM

CN1CCc2nc3sc(C(N)=O)c(N)c3c(-c3cccs3)c2C1
growth at 0.01 µM (CCRF-CEM [1]): 103% | growth at 0.01 µM (A549 [2]): 99% | growth at 0.01 µM (HT-29): 106% | growth at 0.01 µM (SF-268 [3]): 106% | growth at 0.01 µM (SK-MEL-28): 106% | growth at 0.01 µM (MDA-MB-231 [4]): 106% | growth at 0.01 µM (T47D [5]): 97% | growth at 0.1 µM (CCRF-CEM [6]): 107% | growth at 0.1 µM (HCT-116): 102% | growth at 0.1 µM (HCT-15): 106% | growth at 0.1 µM (SNB-75): 95% | growth at 0.1 µM (Malme-3M [7]): 111% | growth at 0.1 µM (UACC-257): 105% | growth at 0.1 µM (OVCAR-8): 96% | growth at 0.1 µM (A498): 111% | growth at 0.1 µM (RXF 393 [8]): 85% | growth at 0.1 µM (TK-10): 99% | growth at 1 µM (SF-539): 90% | growth at 1 µM (U-251): 90% | growth at 1 µM (Malme-3M [9]): 131% | growth at 1 µM (NCI/ADR-RES): 91% | growth at 1 µM (MDA-MB-231 [10]): 97% | growth at 1 µM (MDA-MB-468): 77% | growth at 100 µM (HOP-62): 2% | growth at 100 µM (OVCAR-4): 6% | growth at 100 µM (786-0): 15% | growth at 100 µM (CAKI-1 [11]): 7% | growth at 100 µM (RXF 393 [12]): -46% | GI50 (A549 [13]): 3.37 µM | TGI (A549 [13]): > 100 µM | CC50 (A549 [13]): > 100 µM | GI50 (HCC 2998): 3.54 µM | TGI (HCC 2998): 20.9 µM | CC50 (HCC 2998): > 100 µM | GI50 (SF-268 [14]): 3.85 µM | LC50 (concentration killing 50% of cells) (SF-268 [14]): > 100 µM | TGI (SF-268 [14]): > 100 µM | GI50 (Malme-3M [15]): 5.06 µM | LC50 (Malme-3M [15]): > 100 µM | TGI (Malme-3M [15]): 38.4 µM | GI50 (CAKI-1 [16]): 2.82 µM | TGI (CAKI-1 [16]): > 100 µM | CC50 (CAKI-1 [16]): > 100 µM | GI50 (RXF 393 [17]): 1.11 µM | TGI (RXF 393 [17]): 3.63 µM | CC50 (RXF 393 [17]): > 100 µM | GI50 (T47D [18]): 2.81 µM | TGI (T47D [18]): > 100 µM | CC50 (T47D [18]): > 100 µM
